Common to all, as to type: functional
Test [1] relates to Botryosphaeria berengeriana. Description: Fungicidal activity against Botryosphaeria berengeriana assessed as growth inhibition at 50 ug/ml at 23 degC after 3 days. Particulars: 72 h, read-out: GI. In a few lines: (§1)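 Test solutions were made at 500 µg/mL and mixed 1:9 with agar medium to give 50 µg/mL plates. A 4 mm plug from the edge of actively growing mycelium was placed at the plate centre and incubated at 23 °C. Colony diameter was measured after 3 days against a sterile water plus medium blank, in triplicate. Inhibition = [(C − T)/C] × 100%.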

The subject of the next test is Fusarium graminearum. Nature of the test: Fungicidal activity against Fusarium graminearum assessed as growth inhibition at 50 ug/ml at 23 degC after 3 days. Conditions: for inhibition of growth at 50 µg/mL: 72 h, read-out: GI. In outline:
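Mycelial growth test in agar plates with 50 µg/mL final compound (from 500 µg/mL solution diluted into medium). A 4 mm plug from active mycelium fringe is placed centrally and incubated at 23 °C. Diameter is read after 3 days against a sterile water plus medium blank, in triplicate. Inhibition I = [(C − T)/C] × 100%.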

The next test relates to Alternaria solani. Nature of the test: Fungicidal activity against Alternaria solani assessed as growth inhibition at 50 ug/ml at 23 degC after 3 days. Conditions: for inhibition of growth at 50 µg/mL: 72 h, read-out: GI. In a few lines:
as §1

For another test, the system named is Cladosporium cucumerinum. Nature of the test: Fungicidal activity against Cladosporium cucumerinum assessed as growth inhibition at 50 ug/ml at 23 degC after 3 days. Conditions: 72 h, read-out: GI. In a few lines: as §1
The next test deals with Cucumis sativus. Description: Growth regulation of Cucumis sativus (cucumber) seeds assessed as rhizogenesis at 10 ug/ml at 24 degC after 3 days by cucumber cotyledon test. In a few lines:
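Cucumber seeds (JINKE No. 4) were germinated in the dark at 24 °C for 3 days, and cotyledons of uniform size were selected. Sample in DMF (10 µg/mL) was sprayed onto filter paper and dried, then the paper was wetted with distilled water. Ten cotyledons were incubated in the dark at 24 °C for 3 days. Rhizogenesis was counted per 10 hypocotyls, in triplicate, with a distilled-water control and Student's t test.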

The subject of a further test is Mycosphaerella arachidis. Description: Fungicidal activity against Mycosphaerella arachidis assessed as growth inhibition at 50 ug/ml at 23 degC after 3 days. Particulars: for inhibition of growth at 50 µg/mL: 72 h, read-out: GI. In outline: as §1
In test [2] the test system is Aphis medicaginis. Nature of the test: Insecticidal activity against Aphis medicaginis in soybean tender shoots assessed as mortality at 0.5 mg/ml treated for 5 secs measured after 48 hr. In outline:
(§2)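 Insects held at 26 °C, 60% relative humidity, 14 h photoperiod. Acetone stock at 0.5 mg/mL is diluted with water containing TW-20. Soybean tender shoots bearing 60 insects are dipped for 5 s, drained, then kept under the same conditions. Mortality is scored after 48 h relative to untreated controls, in triplicate.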

Test [3] relates to Aphis medicaginis. Description: Insecticidal activity against Aphis medicaginis in soybean tender shoots assessed as mortality at 0.2 mg/ml treated for 5 secs measured after 48 hr. In outline:
as §2

The next test relates to Tetranychus cinnabarinus. Nature of the test: Insecticidal activity against Tetranychus cinnabarinus (carmine spider mite) in soybean tender shoots assessed as mortality at 0.2 mg/ml treated for 5 secs measured after 48 hr. In outline: as §2
Test [4] has as its system Aphis medicaginis. Description: Insecticidal activity against Aphis medicaginis in soybean tender shoots assessed as mortality treated for 5 secs measured after 48 hr.

Values after ≈ are worked out from the molar mass of the structure shown. Active and inactive are the calls of the source. The rule behind the calls is not given here.

`CC(C)(C)C(=O)C(Oc1ccc(Cl)cc1)n1cncn1` (centres undefined) [TRIADIMEFON]: the inhibition of growth at 50 µg/mL in [1] came out at 86.7%; in the test with Fusarium graminearum, 72.6%; in the test on Alternaria solani, 66.1%; in the test on Cladosporium cucumerinum, 81.5%; in the test with Mycosphaerella arachidis it was 73.4%. The Activity with Cucumis sativus worked out at 50.2%.
Take `Cn1nc(C(F)(F)F)c(/C=N/OCc2cnc(Cl)s2)c1Oc1ccccc1`: the inhibition of growth at 50 µg/mL in [1] came out at 30.3%; with Fusarium graminearum it was 22.4%; with Alternaria solani it was 65.6%; in the test with Cladosporium cucumerinum it was 21.6%; in the test on Mycosphaerella arachidis it was 8.7%. The mortality – broadly, the share of the test organisms that died – at 500 µg/mL with Aphis medicaginis [2] worked out at 41.4%. The mortality at 200 µg/mL is 20.2% in the test with Aphis medicaginis [3] and 11.2% in the test with Tetranychus cinnabarinus. In addition, in the test on Cucumis sativus, the Activity was -12.5%.
As for `Cn1nc(C(F)(F)F)c(/C=N/OCc2cnc(Cl)s2)c1Oc1ccc(Cl)cc1`, the inhibition of growth at 50 µg/mL in test [1] was 32.1%; in the test with Fusarium graminearum, 36.3%; in the test on Cladosporium cucumerinum, 15.4%; in the test with Mycosphaerella arachidis, 11.8%. In addition, the “growth inhibition (GI)” value in the test on Alternaria solani is “inactive”. Moreover, the mortality at 500 µg/mL in the test with Aphis medicaginis [2] turned out to be 92.3%. For the same compound, in the test with Aphis medicaginis [3], the mortality at 200 µg/mL came out at 84.4%. In addition, the mortality entry in the test on Tetranychus cinnabarinus is “inactive”. The Activity in the test with Cucumis sativus is reported as -34.3%.
Regarding `Cn1nc(C(F)(F)F)c(/C=N/OCc2cnc(Cl)s2)c1Sc1ccccc1`, the inhibition of growth at 50 µg/mL in test [1] amounted to 29.5%; in the test on Fusarium graminearum it was 40.8%; in the test on Alternaria solani, 43.5%; with Cladosporium cucumerinum it was 9.7%; with Mycosphaerella arachidis, 12.7%. For the same compound, the mortality at 500 µg/mL with Aphis medicaginis [2] worked out at 92.2%. Besides, the figures for the mortality at 200 µg/mL with Aphis medicaginis [3] and in the test with Tetranychus cinnabarinus were 83.4% and 14.4%, respectively. Besides, the Activity with Cucumis sativus came to 21.8%.
As to `Cn1nc(C(F)(F)F)c(/C=N/OCc2cnc(Cl)s2)c1Oc1ccc(F)cc1`, the inhibition of growth at 50 µg/mL in [1] worked out at 24.2%; in the test with Fusarium graminearum, 29%; in the test on Alternaria solani, 26.9%; in the test on Cladosporium cucumerinum, 53.4%; with Mycosphaerella arachidis, 67.2%. The mortality at 500 µg/mL in the test on Aphis medicaginis [2] was 90.2%. In addition, the results for the mortality at 200 µg/mL in the test on Aphis medicaginis [3] and with Tetranychus cinnabarinus were 75.3% and 13.4%, respectively. Also, the Activity in the test on Cucumis sativus stood at 28.6%.
In the case of `Cc1nn(C)c(Oc2ccccc2)c1/C=N/OCc1ccc(C(=O)OC(C)(C)C)cc1` [FENPYROXYMATE], the inhibition of growth at 50 µg/mL in [1] was 6.7%; in the test with Fusarium graminearum, 5.2%; in the test with Alternaria solani, 8.3%; with Cladosporium cucumerinum it was 14.5%; in the test with Mycosphaerella arachidis it was 12.5%. The mortality at 500 µg/mL in the test on Aphis medicaginis [2] is 18.4%. The mortality at 200 µg/mL was 12.4% in the test on Aphis medicaginis [3] and 99.7% with Tetranychus cinnabarinus. Also, the Activity in the test with Cucumis sativus worked out at 10.6%.
For the compound `Cc1ccc(Oc2c(/C=N/OCc3cnc(Cl)s3)c(C(F)(F)F)nn2C)cc1`, the inhibition of growth at 50 µg/mL in test [1] amounted to 21%; in the test on Fusarium graminearum, 23.8%; with Alternaria solani, 34.6%; with Cladosporium cucumerinum, 15.7%; with Mycosphaerella arachidis, 5.9%. For the same compound, the mortality at 500 µg/mL with Aphis medicaginis [2] worked out at 95.3%. In addition, the mortality at 200 µg/mL worked out at 85.4% with Aphis medicaginis [3] and 3.4% in the test with Tetranychus cinnabarinus. Besides, the Activity with Cucumis sativus is recorded as 43.6%.
As for `COc1ccc(Oc2c(/C=N/OCc3cnc(Cl)s3)c(C(F)(F)F)nn2C)cc1`, the inhibition of growth at 50 µg/mL in [1] was 46.5%; in the test with Alternaria solani, 14.6%; in the test on Cladosporium cucumerinum it was 12.3%; in the test on Mycosphaerella arachidis, 22.6%. For the same compound, the “growth inhibition (GI)” value with Fusarium graminearum is “inactive”. Besides, the mortality at 500 µg/mL with Aphis medicaginis [2] is 92.2%. The mortality at 200 µg/mL with Aphis medicaginis [3] was 83.4%; in the test on Tetranychus cinnabarinus, 13.4%. For the same compound, the Activity in the test on Cucumis sativus was 30.8%.
Take `Cc1ccc(Oc2c(/C=N/OCc3cnc(Cl)s3)c(C(F)(F)F)nn2C)cc1C`: the inhibition of growth at 50 µg/mL in [1] is 26.2%; in the test on Fusarium graminearum, 31.3%; with Alternaria solani, 53.2%; with Cladosporium cucumerinum, 8.9%; with Mycosphaerella arachidis, 32.9%. Moreover, in the test with Aphis medicaginis [2], the mortality at 500 µg/mL was 71.2%. Moreover, the values for the mortality at 200 µg/mL with Aphis medicaginis [3] and with Tetranychus cinnabarinus were 61.4% and 6.4%, respectively. The Activity in the test on Cucumis sativus is -23.8%.
On to `O=[N+]([O-])/N=C1\NCCN1Cc1ccc(Cl)nc1` [IMIDACLOPRID], for which the LC50 (in general, the concentration that kills 50% of the test population) in the test on Aphis medicaginis [4] is 9.1 µg/mL (≈ 35.6 µM). The mortality at 500 µg/mL with Aphis medicaginis [2] was determined as 94.7%. The mortality at 200 µg/mL with Aphis medicaginis [3] amounted to 92.1%.
Turning to `Cc1ccccc1Oc1c(/C=N/OCc2cnc(Cl)s2)c(C(F)(F)F)nn1C`, the inhibition of growth at 50 µg/mL was 35% in [1]; 21.2% with Fusarium graminearum; 42.6% in the test with Alternaria solani; 32.6% in the test on Cladosporium cucumerinum; 10% with Mycosphaerella arachidis. Moreover, the mortality at 500 µg/mL in the test on Aphis medicaginis [2] is 90.4%. Moreover, the mortality at 200 µg/mL in the test on Aphis medicaginis [3] is 81.3%; with Tetranychus cinnabarinus it was 9.3%. Besides, in the test on Cucumis sativus, the Activity was -26.8%.
`Cn1nc(C(F)(F)F)c(/C=N/OCc2cnc(Cl)s2)c1Oc1ccc(Br)cc1`: the inhibition of growth at 50 µg/mL in test [1] was determined as 32.9%; with Fusarium graminearum, 41.6%; with Alternaria solani it was 12.4%; in the test with Cladosporium cucumerinum, 17.5%; in the test on Mycosphaerella arachidis, 9.2%. For the same compound, in the test with Aphis medicaginis [2], the mortality at 500 µg/mL stood at 90.4%. In addition, the mortality at 200 µg/mL in the test with Aphis medicaginis [3] worked out at 77.4%; with Tetranychus cinnabarinus it was 4.3%. For the same compound, in the test with Cucumis sativus, the Activity was determined as 48.5%.
Consider `Cn1nc(C(F)(F)F)c(/C=N/OCc2cnc(Cl)s2)c1Oc1ccccc1Cl`, for which the inhibition of growth at 50 µg/mL in test [1] was 23.6%; in the test with Fusarium graminearum, 24.6%; in the test on Cladosporium cucumerinum, 23.7%; in the test on Mycosphaerella arachidis, 12.6%. The “growth inhibition (GI)” value with Alternaria solani was “inactive”. Besides, the mortality at 500 µg/mL in the test with Aphis medicaginis [2] worked out at 59.3%. Further, the mortality at 200 µg/mL with Aphis medicaginis [3] was found to be 46.1%; in the test on Tetranychus cinnabarinus it was 6.2%. The Activity in the test with Cucumis sativus amounted to 53.9%.
`Cc1cccc(Oc2c(/C=N/OCc3cnc(Cl)s3)c(C(F)(F)F)nn2C)c1`: the inhibition of growth at 50 µg/mL in test [1] was 45.3%; with Fusarium graminearum it was 33.6%; with Alternaria solani, 28%; in the test on Cladosporium cucumerinum, 31.3%; in the test on Mycosphaerella arachidis, 11.8%. Also, the mortality at 500 µg/mL with Aphis medicaginis [2] amounted to 93.1%. The figures for the mortality at 200 µg/mL in the test with Aphis medicaginis [3] and in the test on Tetranychus cinnabarinus were 82.4% and 2.3%, respectively. For the same compound, the Activity in the test with Cucumis sativus is recorded as 22.7%.
Turning to `Cn1nc(C(F)(F)F)c(/C=N/OCc2cnc(Cl)s2)c1Oc1ccc(C(C)(C)C)cc1`, the inhibition of growth at 50 µg/mL was found to be 22.1% in test [1], 12.5% with Fusarium graminearum, 24.8% in the test on Alternaria solani and 18.1% with Cladosporium cucumerinum. In addition, in the test on Aphis medicaginis [2], the mortality at 500 µg/mL worked out at 89.4%. Besides, the mortality at 200 µg/mL in the test on Aphis medicaginis [3] was 73.3%. Further, the mortality result in the test on Tetranychus cinnabarinus was “inactive”. Also, in the test on Cucumis sativus, the Activity came to 72.7%. In the test with Mycosphaerella arachidis, the “growth inhibition (GI)” value was “inactive”.
Turning to `Cn1nc(C(F)(F)F)c(/C=N/OCc2cnc(Cl)s2)c1Oc1cccc(Cl)c1`, the inhibition of growth at 50 µg/mL in [1] amounted to 21.7%; in the test on Fusarium graminearum, 26.7%; with Alternaria solani, 22.9%; in the test on Cladosporium cucumerinum, 43.1%; in the test with Mycosphaerella arachidis, 55.3%. Further, the mortality at 500 µg/mL with Aphis medicaginis [2] was 70.4%. Further, the mortality at 200 µg/mL with Aphis medicaginis [3] was 61.2%; in the test with Tetranychus cinnabarinus it was 7.4%. Also, the Activity with Cucumis sativus came to 14.2%.
For `Cc1ccc(Cl)c(Oc2c(/C=N/OCc3cnc(Cl)s3)c(C(F)(F)F)nn2C)c1`, the inhibition of growth at 50 µg/mL in [1] is 29.8%; in the test on Alternaria solani, 32.3%; in the test on Cladosporium cucumerinum it was 48.5%; with Mycosphaerella arachidis it was 10.1%. Further, in the test on Fusarium graminearum, the “growth inhibition (GI)” value was “inactive”. The mortality at 500 µg/mL with Aphis medicaginis [2] was found to be 83.4%. For the same compound, the mortality at 200 µg/mL is 69.2% in the test on Aphis medicaginis [3] and 17.4% in the test with Tetranychus cinnabarinus. Further, the Activity in the test on Cucumis sativus is reported as 37.9%.

Source of the values: ChEMBL document CHEMBL3044850, “Synthesis and biological activities of novel pyrazole oxime derivatives containing a 2-chloro-5-thiazolyl moiety” (2008).
